High-throughput results: PubChem, Johns Hopkins Ion Channel Center
KCNK3 inh = human KCNK3 channel inhibitors, primary screen, CHO cells, FluxOR thallium flux, B-score. Potassium channel subfamily K member 3 (Homo sapiens), O14649. FluxOR fluorescence; active compounds read low. 340,000 tested, 0.84% active. B-score at 10 µM. AID 602410, 2012;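 active = B-score under library mean minus 4 SD, starting fluorescence ratio at most library mean plus 5 SD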;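 also: more negative B-score means stronger inhibition of thallium flux through KCNK3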
Target sequence (O14649 whole entry, looked up): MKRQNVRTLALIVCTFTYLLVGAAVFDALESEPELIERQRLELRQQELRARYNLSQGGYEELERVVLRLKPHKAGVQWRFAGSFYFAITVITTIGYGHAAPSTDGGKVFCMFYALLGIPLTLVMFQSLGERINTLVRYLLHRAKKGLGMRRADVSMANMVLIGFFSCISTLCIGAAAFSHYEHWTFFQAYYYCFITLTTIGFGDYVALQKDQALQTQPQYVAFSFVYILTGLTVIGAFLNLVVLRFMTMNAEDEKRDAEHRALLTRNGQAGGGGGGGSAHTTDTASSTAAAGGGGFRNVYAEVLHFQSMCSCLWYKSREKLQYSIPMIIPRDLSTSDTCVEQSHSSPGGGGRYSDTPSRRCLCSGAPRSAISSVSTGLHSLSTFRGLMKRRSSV
KCNK9 inh = KCNK9 potassium channel inhibitors, primary screen, HEK293 cells, thallium flux; Potassium channel subfamily K member 9 (Homo sapiens), Q9NPC2; 310,000 tested, 1.2% active; B-score at 10 µM; FluxOR thallium flux fluorescence; active compounds read low;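 active = ratio B-score over 3 SD below the library mean, with starting fluorescence within 5 SD of its mean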;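 also: negative B-score means less thallium flux so channel inhibition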
KCNQ1 inh = inhibitors of human KCNQ1 channel, primary screen, cell-based, thallium flux, high-throughput. CHO-K1 KCNQ1, FluxOR thallium flux fluorescence; active compounds read high. B-score at 10 µM. 310,000 tested, 1.3% active. AID 2642, 2010;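 active = compounds whose thallium flux B-score, printed positive for inhibition, exceeds three library SD while starting fluorescence stays within three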;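 also: channel opened by potassium depolarization with thallium stimulus after 20 min compound exposure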
KCNQ1 act = potentiators or activators of KCNQ1 channel, primary screen, cell-based, thallium flux, high-throughput. B-score at 10 µM. Potassium voltage-gated channel subfamily KQT member 1 (Homo sapiens), P51787. CHO-K1 KCNQ1, thallium flux FluxOR fluorescence; active compounds read high. AID 2648, 2010. 310,000 tested, 0.35% active;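 active = fluorescence ratio B-score, a plate-corrected score, at least three library SD, with initial intensity B-score within 5 SD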
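Medium – assay buffer, equal DMSO in all wells · Material – CHO-K1 cell line with stable KCNQ1 potassium channel expression · Signal – kinetic FluxOR thallium fluorescence, 10-s 1-Hz baseline, 110-s post-stimulus read · Compound – single concentration per compound, DMSO matched to controls · Schedule – 37 °C overnight plating, 90-min dark dye load, 20-min compound pretreatment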
hERG protect = hERG rescue from dofetilide block, primary screen, cell-based, CHO-hERG, FluxOR thallium flux, dofetilide IC70. 310,000 tested, 0.51% active. activation (rescue from dofetilide block), less the hit threshold, % at 10 µM. Voltage-gated inwardly rectifying potassium channel KCNH2 (Homo sapiens), Q12809. dofetilide IC70 present. AID 1511, 2009;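 active = activation above the mean of controls blocked by dofetilide plus 5 SD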;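 also: thallium influx through hERG after potassium depolarization seen as dye fluorescence rise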
Kir21 inh = inhibitors of mouse Kir2.1 inward-rectifier potassium channel; Inward rectifier potassium channel 2 (Mus musculus), P35561; HEK293-Kir2.1, FluxOR thallium flux fluorescence; active compounds read low; B-score at 10 µM; 310,000 tested, 0.85% active;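 active = fluorescence ratio B-score at or below minus 3 SD of library scores, with starting-brightness B-score within 2 SD, cut at about -4.2 in these data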;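 also: channel flux triggered by added potassium and thallium sulfate stimulus; B-score of peak minus minimum fluorescence over baseline after thallium stimulus; more negative B-score means stronger Kir2.1 block with less thallium influx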
KCNK9 block conf = KCNK9 potassium channel inhibitors, confirmation, HEK293 cells, thallium flux, duplicate; 4,900 tested, 43% active; FluxOR thallium flux fluorescence; shares compounds with KCNK9 inh; inhibition, % at 10 µM;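 active = thallium signal inhibited by more than 5 SD of the compound-free buffer control wells, on both duplicate plates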;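 also: 0% = assay buffer control wells without compound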
Kir21 sel = mouse Kir2.1 channel inhibition, confirmation, selectivity assay for KCNK9 modulator project, cell-based, HEK293, thallium flux. shares compounds with KCNK9 inh. Kir2.1 cells, FluxOR thallium flux fluorescence. inhibition, % at 10 µM. 4,900 tested, 4% active. AID 492993, 2010;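 active = thallium signal drop more than 5 SD beyond the mean of the no-compound control wells, seen in both duplicate plates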;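 also: signal is fluorescence rise after thallium addition divided by baseline fluorescence; plate controls were assay buffer only for no effect and full block by chlorpromazine control for full effect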
KCNK9 uninduced = thallium flux in non-induced HEK293 cells, confirmation, counter-screen for KCNK9 inhibitor project, cell-based, second counter screen, non-induced KCNK9-HEK293; shares compounds with KCNK9 inh; FluxOR thallium flux; 4,900 tested, 40% active; AID 492997, 2010; inhibition, % at 10 µM;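 active = thallium signal drop beyond 5 SD of the untreated control mean, on both duplicate plates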;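 also: plate controls were buffer only IC0 wells for no effect and SID17386958 at its maximal inhibitory level for full effect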
Active calls of the source: *; i = inactive; · = no result given. Compounds with a hit are over-represented: about 3.8% of the library has one in this group of screens.

SMILES | KCNK3 inh | KCNK9 inh | KCNQ1 inh | KCNQ1 act | hERG protect | Kir21 inh | KCNK9 block conf | Kir21 sel | KCNK9 uninduced
COc1ccc(S(=O)(=O)Oc2ccccc2C(N)=O)cc1 | i | · | · | · | · | · | · | · | ·
CCN1CCN(CCNC(=O)CCc2c(C)c3c(C)nn(-c4ccccc4)c3n(C)c2=O)CC1 | i | i | i | i | -7 | -1.1 | · | · | ·
O=C(CSc1nc2c(cnn2-c2ccccc2)c(=O)[nH]1)N1N=C(c2cccs2)CC1c1ccc(F)cc1 (stereo not drawn) | i | -14* | i | i | -26 | 2 | i | i | i
O=C(C[n+]1cccc(C(=O)N/N=C/c2cccc([N+](=O)[O-])c2)c1)c1ccccc1 | i | · | · | · | · | · | · | · | ·
CCOc1cc(CNc2ccc(Br)cc2)cc(Br)c1OCC(=O)NC(C)(C)C | i | -9.2* | i | i | 2 | -0.15 | 47%* | i | 40%*
COc1cc(CN2CCN(Cc3ccc(C(F)(F)F)cc3)CC2)cc(OC)c1OC | i | i | i | i | -5 | 1.2 | i | i | i
O=C(CCC(=O)c1ccc(Oc2ccccc2)cc1)Nc1ccc(Cl)cc1Cl | i | i | i | i | -7 | -1.1 | i | i | i
CCCN1C(=O)/C(=C\c2ccncc2)SC1=Nc1ccccc1 | i | i | i | i | -12 | 0.58 | i | i | i
Cc1ccc(-c2cc(-c3ccco3)c(C#N)c(=O)[nH]2)cc1 | i | i | i | i | -5 | -0.27 | · | · | ·
COc1ccc(OCCOCCOc2ccc(C)cc2[N+](=O)[O-])cc1 | i | i | i | i | -6 | -0.02 | · | · | ·
S=c1[nH]nc(-c2cccs2)n1/N=C/c1cn(-c2ccccc2)nc1-c1ccccc1 | i | i | i | i | -4 | 1.2 | i | i | i
CCOC(=O)Cc1c(C)nc2c(-c3ccccc3OC)c(C)nn2c1C | i | i | i | i | -7 | 2.6 | i | i | i
N#CCCSc1nc(N2CCOCC2)c2c(c1C#N)CCCC2 | i | i | i | i | -16 | -0.86 | · | · | ·
COC(=O)COC(=O)c1ccccc1NC(=O)c1ccccc1 | i | i | i | i | -3 | 0 | · | · | ·
CCOC(=O)C1(NC(=O)C2(N3C(=O)c4ccccc4C3=O)CCCC2)CCCC1 | i | · | · | · | · | · | · | · | ·
O=C(Nc1cc(Sc2ccccn2)cc([N+](=O)[O-])c1)c1cccc(Cl)c1 | i | -10* | 7* | i | -11 | 0.6 | 41%* | i | 40%*
O=C(OCC1OC(n2ncc(=O)[nH]c2=O)C(OC(=O)c2ccccc2)C1OC(=O)c1ccccc1)c1ccccc1 (stereo not drawn) | i | i | i | i | -24 | -0.49 | i | i | 33%*
CC(=O)OC[C@H]1O[C@@H](n2ncc(=O)[nH]c2=O)[C@H](OC(C)=O)[C@@H]1OC(C)=O | · | i | i | i | -3 | 1.2 | · | · | ·
Cn1c2c(c3ccccc31)CCN(CCCCN1CCN(c3ccccc3)CC1)C2=O | i | · | · | · | · | · | · | · | ·
CCOc1ccc(S(=O)(=O)N2CCC(C(=O)Nc3ccc(C)c(S(=O)(=O)N4CCOCC4)c3)CC2)cc1 | i | · | · | · | · | · | · | · | ·
CC1CCCN(C(=O)Cn2nnc(-c3ccc(S(C)(=O)=O)cc3)n2)C1 (stereo not drawn) | i | i | i | i | -4 | 0.2 | · | · | ·
COc1ccc(C(=O)CC(=O)C(=O)Nc2cc(C)ccc2C)cc1 | i | i | i | i | -2 | 1.4 | · | · | ·
O=C(NC12CC3CC(CC(C3)C1)C2)c1c(Cl)cccc1Cl | i | i | i | i | -7 | 0.04 | · | · | ·
CCOc1cc(/C=C2\C(=O)ON=C2C)ccc1OCc1ccccc1 | i | i | i | i | -7 | 1.1 | · | · | ·
Cc1ccc(O)c(C(=O)c2cc(C#N)c(=O)n(Cc3ccccc3)c2)c1 | i | i | i | i | -3 | 0.49 | · | · | ·
SMILES | KCNK3 inh | KCNK9 inh | KCNQ1 inh | KCNQ1 act | hERG protect | Kir21 inh | KCNK9 block conf | Kir21 sel | KCNK9 uninduced
Cc1oc(-c2ccccc2Cl)nc1Cn1cccc1C1=NC(c2ccccc2)CO1 (stereo not drawn) | i | -13* | 6* | i | -6 | -2 | 54%* | i | 52%*
NC(=O)CN(N=Nc1cccc([N+](=O)[O-])c1)c1cccc([N+](=O)[O-])c1 | i | i | i | i | -7 | -1.4 | · | · | ·
CC1CCN(CCNC(=O)c2ccc3c(=O)n(Cc4ccc(Cl)cc4)c(=S)[nH]c3c2)CC1 | i | i | i | i | -19 | -0.3 | · | · | ·
COc1ccc(C2=NN(C(=O)c3ccccc3)C(c3cccc([N+](=O)[O-])c3)C2)cc1 (stereo not drawn) | i | -18* | i | i | -8 | -0.79 | 54%* | i | 28%*
CC(NC(=O)COC(=O)c1cc(S(=O)(=O)N2CCOCC2)ccc1F)c1ccccc1 (stereo not drawn) | i | · | · | · | · | · | · | · | ·
CCC(C(=O)Nc1nc(C)c(C(=O)OC)s1)c1ccccc1 (stereo not drawn) | i | -9.4* | i | i | -13 | -1.4 | 30%* | i | 26%*
COc1ccc(NC(=O)c2ccccc2Oc2ccccc2)c(OC)c1 | i | -8.4* | i | i | -9 | -0.18 | 55%* | i | 30%*
Cc1cccc(OCCC(=O)Nc2ccc(C)c(S(=O)(=O)N3CCOCC3)c2)c1 | i | · | · | · | · | · | · | · | ·
COc1ccc(S(=O)(=O)n2ccc(-c3cnc(-c4ccccc4)s3)n2)cc1 | i | -10* | i | i | -8 | -0.32 | i | i | 31%*
O=C(NCCN1CCOCC1)C1(C(F)(F)F)C/C(=C\Cc2ccccc2)CCCO1 (stereo not drawn) | i | i | i | i | -13 | -0.22 | · | · | ·
Cc1ccc(C)c(N2CCN(CCCNC(=O)CCC(=O)N3CCOc4ccc(Cl)cc43)CC2)c1 | · | i | i | i | -19 | -7.4 | · | · | ·
